In ChEMBL document CHEMBL5046217, “Discovery of New Imidazo[2,1-b]thiazole Derivatives as Potent Pan-RAF Inhibitors with Promising In Vitro and In Vivo Anti-melanoma Activity” (J Med Chem, 2021):

Assays:
[1] = Acute toxicity in Hsd:athymic nude-Foxn1nu mouse at 50 to 250 mg/kg; format: organism-based; conditions: in vivo, dose 50-250 mg/kg
Summary of the method: (§1)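 Male Hsd:Athymic Nude-Foxn1nu mice received the compound by injection at five single doses (50, 100, 250, 500 and 1000 mg/kg), with seven animals per dose group.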

[2] = Stability in human plasma assessed as parent compound remaining at 10 uM measured after 30 mins by LC-MS analysis; format: ADME, cell-free; conditions: read-out: Stability
Summary of the method: (§2)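 About 10 μM compound shaken in human or rat plasma at 37 °C for 30 and 120 min. Acetonitrile added, samples centrifuged at 4 °C, and remaining parent in the supernatant quantified by LC−MS. Procaine and diltiazem run as references.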

[3] = target: Fibroblast growth factor receptor 1 (Homo sapiens, UniProt P11362); assay: Inhibition of FGFR1 (unknown origin) incubated for 1 hr by qPCR analysis
[4] = Stability in rat plasma assessed as parent compound remaining at 10 uM measured after 120 mins by LC-MS analysis; format: ADME, cell-free; conditions: read-out: Stability; summary of the method: as §2
[5] = Volume of distribution in Sprague-Dawley rat at 5 mg/kg, iv by LC-MS/MS analysis; format: ADME, organism-based; conditions: in vivo
Summary of the method: (§3)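 Male SD rats, 7−8 weeks, 250−300 g, three per group, dosed 5 mg/kg IV or PO. Vehicle was 5% DMSO/40% PEG400/55% water. Rats fasted 16 h before oral dosing. Samples taken every 30 min and measured by LC/MS/MS with carbamazepine as internal standard. Parameters from non-compartmental analysis of plasma concentration–time profiles.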

[6] = Clearance in Sprague-Dawley rat at 5 mg/kg, iv by LC-MS/MS analysis; format: ADME, organism-based; conditions: in vivo
Summary of the method: (§4)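 Male SD rats (7–8 weeks, 250–300 g), three per group, were dosed at 5 mg/kg i.v. or p.o. in 5% DMSO/40% PEG400/55% water. Rats were fasted 16 h before oral dosing. Serum was sampled every 30 min and measured by LC/MS/MS with carbamazepine as internal standard. Parameters came from non-compartmental analysis.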

[7] = Half life in Sprague-Dawley rat at 5 mg/kg, po by LC-MS/MS analysis; format: ADME, organism-based; conditions: in vivo; summary of the method: as §4
[8] = Cmax in Sprague-Dawley rat at 5 mg/kg, po by LC-MS/MS analysis; format: ADME, organism-based; set-up: route oral, dose 5 mg/kg; conditions: in vivo; summary of the method: as §4
[9] = target: Mitogen-activated protein kinase 8 (Homo sapiens, UniProt P45983); assay: Inhibition of MAPK8 (unknown origin) incubated for 1 hr by qPCR analysis
Summary of the method: (§5)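 Competition binding assay. Kinases were either T7-phage-tagged (grown in an E. coli BL21-derived host) or expressed in HEK-293 cells and DNA-tagged. […] Bound kinase was eluted with non-biotinylated ligand and quantified by qPCR.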

[10] = Oral bioavailability in Sprague-Dawley rat at 5 mg/kg by LC-MS/MS analysis; format: ADME, organism-based; conditions: in vivo; summary of the method: as §3
[11] = target: Mitogen-activated protein kinase 14 (Homo sapiens, UniProt Q16539); assay: Inhibition of MAPK14 (unknown origin) incubated for 1 hr by qPCR analysis; summary of the method: as §5
[12] = Acute toxicity in Hsd:athymic nude-Foxn1nu mouse assessed as animal mortality at 500 to 1000 mg/kg; format: organism-based; conditions: in vivo, dose 500-1000 mg/kg; summary of the method: as §1
[13] = Stability in rat plasma assessed as parent compound remaining at 10 uM measured after 30 mins by LC-MS analysis; format: ADME, cell-free; conditions: read-out: Stability; summary of the method: as §2
[14] = target: Homeodomain-interacting protein kinase 1 (Homo sapiens, UniProt Q86Z02); assay: Inhibition of HIPK1 (unknown origin) incubated for 1 hr by qPCR analysis; summary of the method: as §5
[15] = target: T1, Receptor-type tyrosine-protein kinase FLT3 (Homo sapiens, UniProt P36888); assay: Inhibition of FLT3 (unknown origin) incubated for 1 hr by qPCR analysis; summary of the method: as §5
T1 sequence (P36888 whole entry): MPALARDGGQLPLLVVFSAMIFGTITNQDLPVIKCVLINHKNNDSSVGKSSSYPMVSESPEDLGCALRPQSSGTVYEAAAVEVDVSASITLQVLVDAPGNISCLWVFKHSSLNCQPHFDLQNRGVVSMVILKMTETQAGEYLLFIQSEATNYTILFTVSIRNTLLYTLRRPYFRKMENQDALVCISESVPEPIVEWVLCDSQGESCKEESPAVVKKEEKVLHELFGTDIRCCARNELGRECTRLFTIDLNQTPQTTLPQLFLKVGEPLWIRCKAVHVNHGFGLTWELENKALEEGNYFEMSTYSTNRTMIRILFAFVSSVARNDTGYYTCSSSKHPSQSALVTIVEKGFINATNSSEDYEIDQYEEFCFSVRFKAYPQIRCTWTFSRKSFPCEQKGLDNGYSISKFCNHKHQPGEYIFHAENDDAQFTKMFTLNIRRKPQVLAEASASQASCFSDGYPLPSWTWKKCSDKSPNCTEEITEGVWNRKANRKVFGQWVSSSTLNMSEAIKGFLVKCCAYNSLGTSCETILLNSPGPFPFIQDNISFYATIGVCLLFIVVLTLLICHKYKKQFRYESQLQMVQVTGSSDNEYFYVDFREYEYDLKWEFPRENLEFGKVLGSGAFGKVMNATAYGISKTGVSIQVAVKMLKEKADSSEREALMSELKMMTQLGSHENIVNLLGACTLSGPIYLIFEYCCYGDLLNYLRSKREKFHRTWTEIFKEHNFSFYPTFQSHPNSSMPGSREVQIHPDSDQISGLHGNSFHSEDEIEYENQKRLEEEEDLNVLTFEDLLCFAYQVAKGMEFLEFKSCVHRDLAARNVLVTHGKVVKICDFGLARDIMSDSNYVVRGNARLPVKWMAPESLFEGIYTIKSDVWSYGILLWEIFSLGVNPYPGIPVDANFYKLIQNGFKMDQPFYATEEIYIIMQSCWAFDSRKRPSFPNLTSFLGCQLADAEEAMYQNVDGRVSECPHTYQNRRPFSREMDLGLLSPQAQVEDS

[16] = target: Mitogen-activated protein kinase 11 (Homo sapiens, UniProt Q15759); assay: Inhibition of MAPK11 (unknown origin) incubated for 1 hr by qPCR analysis; summary of the method: as §5
[17] = Apparent permeability across basolateral to apical side in human Caco-2 cells at 5 uM measured every 15 mins for 1 hr by LC-MS/MS analysis; format: ADME, cell-based
[18] = target: RAF proto-oncogene serine/threonine-protein kinase (Homo sapiens, UniProt P04049); assay: Inhibition of human wild type CRAF using myelin basic protein as substrate in presence of [gamma-33P]ATP incubated for 40 mins by scintillation counting method
[19] = Apparent permeability across apical to basolateral side in human Caco-2 cells at 5 uM measured every 15 mins for 1 hr by LC-MS/MS analysis; format: ADME, cell-based
[20] = Tmax in Sprague-Dawley rat at 5 mg/kg, po by LC-MS/MS analysis; format: ADME, organism-based; conditions: in vivo; summary of the method: as §3
[21] = target: Tyrosine-protein kinase ABL1 (Homo sapiens, UniProt P00519); assay: Inhibition of ABL1 (unknown origin) incubated for 1 hr by qPCR analysis
[22] = target: Mitogen-activated protein kinase kinase kinase 20 (Homo sapiens, UniProt Q9NYL2); assay: Inhibition of ZAK (unknown origin) incubated for 1 hr by qPCR analysis; summary of the method: as §5
[23] = target: Serine/threonine-protein kinase B-raf (Homo sapiens, UniProt P15056); assay: Inhibition of human wild type BRAF using myelin basic protein as substrate in presence of [gamma-33P]ATP incubated for 40 mins by scintillation counting method
Summary of the method: (§6)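 Radiometric kinase assay run at Reaction Biology. Kinase (5−10 mU) in 25 mM Tris pH 7.5, 0.02 mM EGTA, 10 mM magnesium acetate with 0.66 mg/mL myelin basic protein and [γ-33P]ATP at 1 μM ATP. Reaction started with Mg-ATP and run 40 min at room temperature, then stopped with 3% phosphoric acid. Spotted on P30 filtermat, washed, scintillation counted.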

[24] = Half life in Sprague-Dawley rat at 5 mg/kg, iv by LC-MS/MS analysis; format: ADME, organism-based; conditions: in vivo; summary of the method: as §4
[25] = Stability in human plasma assessed as parent compound remaining at 10 uM measured after 120 mins by LC-MS analysis; format: ADME, cell-free; conditions: read-out: Stability; summary of the method: as §2
[26] = target: Serine/threonine-protein kinase/endoribonuclease IRE1 (Homo sapiens, UniProt O75460); assay: Inhibition of ERN1 (unknown origin) incubated for 1 hr by qPCR analysis; summary of the method: as §5
[27] = target: Serine/threonine-protein kinase B-raf (Homo sapiens, UniProt P15056, V600E); assay: Inhibition of human BRAF V600E mutant using myelin basic protein as substrate in presence of [gamma-33P]ATP incubated for 40 mins by scintillation counting method; summary of the method: as §6

Mitogen-activated protein kinase 11, sequence (Q15759 whole entry): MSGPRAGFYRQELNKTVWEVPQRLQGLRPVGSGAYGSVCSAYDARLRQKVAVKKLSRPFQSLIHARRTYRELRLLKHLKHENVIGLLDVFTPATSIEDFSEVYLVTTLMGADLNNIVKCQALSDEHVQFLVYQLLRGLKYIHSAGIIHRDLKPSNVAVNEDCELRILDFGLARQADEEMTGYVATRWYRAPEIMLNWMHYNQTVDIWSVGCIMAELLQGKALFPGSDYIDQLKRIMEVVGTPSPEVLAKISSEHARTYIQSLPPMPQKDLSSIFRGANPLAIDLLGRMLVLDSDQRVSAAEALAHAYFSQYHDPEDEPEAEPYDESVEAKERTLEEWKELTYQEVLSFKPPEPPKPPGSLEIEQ
Mitogen-activated protein kinase kinase kinase 20, sequence (Q9NYL2 whole entry): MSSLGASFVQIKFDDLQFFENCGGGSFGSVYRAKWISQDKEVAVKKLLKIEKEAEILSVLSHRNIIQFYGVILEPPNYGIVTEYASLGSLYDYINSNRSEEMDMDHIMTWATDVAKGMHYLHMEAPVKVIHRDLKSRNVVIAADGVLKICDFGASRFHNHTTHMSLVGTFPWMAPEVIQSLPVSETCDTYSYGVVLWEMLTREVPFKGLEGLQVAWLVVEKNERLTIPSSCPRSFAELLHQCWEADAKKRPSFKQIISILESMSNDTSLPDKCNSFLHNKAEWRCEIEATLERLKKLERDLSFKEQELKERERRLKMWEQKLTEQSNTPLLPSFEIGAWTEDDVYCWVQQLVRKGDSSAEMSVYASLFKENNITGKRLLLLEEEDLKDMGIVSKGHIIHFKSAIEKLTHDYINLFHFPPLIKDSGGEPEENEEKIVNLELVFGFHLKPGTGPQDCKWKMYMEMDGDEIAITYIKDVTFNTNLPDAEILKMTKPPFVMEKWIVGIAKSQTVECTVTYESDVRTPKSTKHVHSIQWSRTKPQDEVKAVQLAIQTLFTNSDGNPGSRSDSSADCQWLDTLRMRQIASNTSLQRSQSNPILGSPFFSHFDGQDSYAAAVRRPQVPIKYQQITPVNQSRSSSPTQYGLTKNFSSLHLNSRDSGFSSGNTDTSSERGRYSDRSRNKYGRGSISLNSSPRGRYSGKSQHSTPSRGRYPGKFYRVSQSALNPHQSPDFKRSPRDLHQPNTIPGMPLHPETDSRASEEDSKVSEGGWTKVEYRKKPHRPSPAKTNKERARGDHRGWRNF
Mitogen-activated protein kinase 8, sequence (P45983 whole entry): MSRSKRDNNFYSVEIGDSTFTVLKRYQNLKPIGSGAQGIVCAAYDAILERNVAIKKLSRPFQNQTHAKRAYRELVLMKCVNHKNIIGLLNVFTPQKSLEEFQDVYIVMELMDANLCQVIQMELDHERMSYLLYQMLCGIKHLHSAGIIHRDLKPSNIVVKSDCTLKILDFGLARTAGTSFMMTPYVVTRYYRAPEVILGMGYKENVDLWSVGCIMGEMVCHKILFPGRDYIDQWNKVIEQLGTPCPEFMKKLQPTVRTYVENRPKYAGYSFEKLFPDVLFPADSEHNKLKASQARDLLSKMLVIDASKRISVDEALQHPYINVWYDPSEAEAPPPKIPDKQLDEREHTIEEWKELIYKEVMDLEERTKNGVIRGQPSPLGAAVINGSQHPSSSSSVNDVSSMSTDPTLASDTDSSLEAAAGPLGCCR
Serine/threonine-protein kinase B-raf (Homo sapiens, UniProt P15056), sequence (P15056 whole entry): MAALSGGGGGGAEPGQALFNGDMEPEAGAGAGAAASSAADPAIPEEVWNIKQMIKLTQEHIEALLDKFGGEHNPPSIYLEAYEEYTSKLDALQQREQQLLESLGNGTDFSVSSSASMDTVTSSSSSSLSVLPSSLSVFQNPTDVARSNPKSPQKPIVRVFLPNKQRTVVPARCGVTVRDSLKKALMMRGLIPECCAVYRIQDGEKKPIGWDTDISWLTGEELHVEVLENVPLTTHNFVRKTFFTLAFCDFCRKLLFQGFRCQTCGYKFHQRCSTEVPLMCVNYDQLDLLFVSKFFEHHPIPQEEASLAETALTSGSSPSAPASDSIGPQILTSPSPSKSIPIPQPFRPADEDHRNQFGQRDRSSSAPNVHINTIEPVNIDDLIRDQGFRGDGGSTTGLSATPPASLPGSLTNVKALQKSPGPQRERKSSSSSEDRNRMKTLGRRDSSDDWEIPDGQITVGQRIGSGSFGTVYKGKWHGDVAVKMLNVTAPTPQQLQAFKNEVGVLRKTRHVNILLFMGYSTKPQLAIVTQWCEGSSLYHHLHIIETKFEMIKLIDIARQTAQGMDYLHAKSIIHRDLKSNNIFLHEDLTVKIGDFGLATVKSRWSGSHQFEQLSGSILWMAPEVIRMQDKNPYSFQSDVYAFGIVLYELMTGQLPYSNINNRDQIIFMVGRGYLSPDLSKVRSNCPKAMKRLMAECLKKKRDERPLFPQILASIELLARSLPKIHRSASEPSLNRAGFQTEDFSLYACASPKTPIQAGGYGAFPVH
Tyrosine-protein kinase ABL1, sequence (P00519 whole entry): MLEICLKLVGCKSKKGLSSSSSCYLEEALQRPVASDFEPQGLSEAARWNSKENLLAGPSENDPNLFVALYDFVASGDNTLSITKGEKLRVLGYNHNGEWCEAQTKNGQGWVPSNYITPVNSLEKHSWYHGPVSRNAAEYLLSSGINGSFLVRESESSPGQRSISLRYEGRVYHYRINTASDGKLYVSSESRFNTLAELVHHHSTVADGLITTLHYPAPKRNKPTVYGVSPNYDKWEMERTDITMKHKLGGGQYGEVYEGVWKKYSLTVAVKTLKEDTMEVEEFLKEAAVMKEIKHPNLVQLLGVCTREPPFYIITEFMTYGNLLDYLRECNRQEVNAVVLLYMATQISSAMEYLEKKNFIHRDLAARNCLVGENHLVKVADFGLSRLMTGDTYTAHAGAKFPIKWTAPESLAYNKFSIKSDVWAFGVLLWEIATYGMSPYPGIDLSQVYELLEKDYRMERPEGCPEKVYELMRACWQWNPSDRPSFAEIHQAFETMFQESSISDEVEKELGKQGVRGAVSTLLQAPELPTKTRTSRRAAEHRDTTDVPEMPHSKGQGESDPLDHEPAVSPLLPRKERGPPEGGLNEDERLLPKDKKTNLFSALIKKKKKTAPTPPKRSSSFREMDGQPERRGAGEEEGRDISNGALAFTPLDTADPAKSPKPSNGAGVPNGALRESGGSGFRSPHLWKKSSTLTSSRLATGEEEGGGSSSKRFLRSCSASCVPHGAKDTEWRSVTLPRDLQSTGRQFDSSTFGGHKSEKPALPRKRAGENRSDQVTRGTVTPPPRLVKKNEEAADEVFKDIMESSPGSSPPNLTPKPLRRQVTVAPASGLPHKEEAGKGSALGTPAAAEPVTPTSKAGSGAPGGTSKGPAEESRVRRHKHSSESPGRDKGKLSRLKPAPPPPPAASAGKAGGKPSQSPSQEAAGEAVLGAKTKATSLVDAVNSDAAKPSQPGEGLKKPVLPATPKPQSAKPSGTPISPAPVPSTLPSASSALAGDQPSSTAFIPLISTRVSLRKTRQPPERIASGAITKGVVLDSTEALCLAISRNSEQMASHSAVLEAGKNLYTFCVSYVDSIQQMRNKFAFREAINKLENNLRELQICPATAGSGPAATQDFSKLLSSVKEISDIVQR
Homeodomain-interacting protein kinase 1, sequence (Q86Z02 whole entry): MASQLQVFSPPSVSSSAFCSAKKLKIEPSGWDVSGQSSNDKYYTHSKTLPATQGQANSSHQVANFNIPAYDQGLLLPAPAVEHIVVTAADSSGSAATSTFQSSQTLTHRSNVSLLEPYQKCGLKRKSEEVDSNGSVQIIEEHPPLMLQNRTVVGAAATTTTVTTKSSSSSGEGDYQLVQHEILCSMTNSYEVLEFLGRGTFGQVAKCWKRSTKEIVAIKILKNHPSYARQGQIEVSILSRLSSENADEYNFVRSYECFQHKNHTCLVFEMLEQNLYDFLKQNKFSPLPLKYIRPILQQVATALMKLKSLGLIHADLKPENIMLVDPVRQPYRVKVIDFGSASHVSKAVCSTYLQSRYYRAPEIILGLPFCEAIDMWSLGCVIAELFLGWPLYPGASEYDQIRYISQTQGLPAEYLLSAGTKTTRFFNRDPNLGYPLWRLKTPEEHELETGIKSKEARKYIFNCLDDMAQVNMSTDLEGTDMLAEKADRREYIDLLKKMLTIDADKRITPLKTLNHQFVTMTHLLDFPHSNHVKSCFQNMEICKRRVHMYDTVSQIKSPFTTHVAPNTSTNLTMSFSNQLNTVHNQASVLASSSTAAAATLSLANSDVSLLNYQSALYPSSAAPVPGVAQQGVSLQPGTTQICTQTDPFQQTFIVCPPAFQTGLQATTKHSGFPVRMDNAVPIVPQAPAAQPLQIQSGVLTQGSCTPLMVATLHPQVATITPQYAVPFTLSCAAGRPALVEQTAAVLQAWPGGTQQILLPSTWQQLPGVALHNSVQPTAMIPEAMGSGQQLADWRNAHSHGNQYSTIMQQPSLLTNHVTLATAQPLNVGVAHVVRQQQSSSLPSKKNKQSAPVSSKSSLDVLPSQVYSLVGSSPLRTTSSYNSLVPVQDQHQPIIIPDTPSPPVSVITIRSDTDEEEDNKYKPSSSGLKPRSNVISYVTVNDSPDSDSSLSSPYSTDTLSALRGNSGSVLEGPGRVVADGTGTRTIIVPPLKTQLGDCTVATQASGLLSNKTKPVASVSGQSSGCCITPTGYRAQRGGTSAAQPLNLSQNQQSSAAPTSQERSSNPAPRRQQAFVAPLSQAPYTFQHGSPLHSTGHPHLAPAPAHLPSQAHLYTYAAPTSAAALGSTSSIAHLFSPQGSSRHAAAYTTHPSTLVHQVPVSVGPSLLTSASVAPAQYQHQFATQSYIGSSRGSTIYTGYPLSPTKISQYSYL
Mitogen-activated protein kinase 14, sequence (Q16539 whole entry): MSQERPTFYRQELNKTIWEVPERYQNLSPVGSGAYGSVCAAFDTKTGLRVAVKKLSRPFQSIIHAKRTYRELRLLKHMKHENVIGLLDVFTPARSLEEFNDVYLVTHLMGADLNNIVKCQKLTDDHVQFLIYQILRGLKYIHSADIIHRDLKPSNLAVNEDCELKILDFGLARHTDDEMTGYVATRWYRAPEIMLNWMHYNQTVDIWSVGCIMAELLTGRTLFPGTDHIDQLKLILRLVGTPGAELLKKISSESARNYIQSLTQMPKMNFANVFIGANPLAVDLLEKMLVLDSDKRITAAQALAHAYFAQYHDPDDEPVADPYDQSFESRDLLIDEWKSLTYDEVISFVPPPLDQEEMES

Structure (SMILES): CN1CCN(CCNc2nccc(-c3c(-c4cccc(O)c4)nc4sccn34)n2)S1(=O)=O
- Activity [1]: Non-Toxic
- remaining at 0.5 h, 10 µM [2]: 97.2%
- IC50 [3]: 13500 nM
- remaining at 2 h, 10 µM [4]: 76.6%
- Vd [5]: 0.578 L/kg
- clearance [6]: 2.07 mL/min/kg
- half-life [7]: 3.35 h
- Cmax [8]: 96.9 ng/mL
- IC50 [9]: 910 nM
- bioavailability [10]: 6.59%
- IC50 [11]: 1020 nM
- Activity [12]: Toxic
- remaining at 0.5 h, 10 µM [13]: 90.6%
- IC50 [14]: 3780 nM
- IC50 [15]: 1510 nM
- IC50 [16]: 820 nM
- Papp B→A at 1 h, 5 µM [17]: 21.8 ×10⁻⁶ cm/s
- IC50 [18]: 1.12 nM
- Papp A→B at 1 h, 5 µM [19]: 14.2 ×10⁻⁶ cm/s
- Tmax [20]: 2.08 h
- IC50 [21]: 12400 nM
- IC50 [22]: 9010 nM
- IC50 [23]: 2 nM
- half-life [24]: 1.72 h
- remaining at 2 h, 10 µM [25]: 95.4%
- IC50 [26]: 11300 nM
- IC50 [27]: 0.07 nM
